In the library only some 4.8% were active in any assay of this set; here they are far more common.
PAFAH2 FP inh = PAFAH2 enzyme inhibitors, primary screen, biochemical, fluorescence polarization, human; actives 0.99% (n = 340,000); recombinant PAFAH2, FP-rhodamine activity probe; inhibition, % at 3.39 µM;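 active = inhibition above the mean over all tested compounds plus 3 SD, cut at about 30% in these data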;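 note: inhibitors block probe labeling of enzyme so polarization drops; 0% = enzyme with DMSO and 100% = wells lacking PAFAH2 protein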
pPAFAH FP inh = pPAFAH enzyme inhibitors, primary screen, biochemical, fluorescence polarization, human. recombinant pPAFAH, FP-rhodamine probe fluorescence polarization. inhibition, % at 3.39 µM. AID 463082, 2010. actives 1.5% (n = 330,000);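 active = inhibition above the mean inhibition across the screen plus 3 SD, cut at about 25% in these data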;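 note: inhibitors block binding of the rhodamine activity-based probe so polarization drops; 0% = enzyme with DMSO and 100% = wells lacking pPAFAH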
Target sequence (Q13093 whole entry, looked up): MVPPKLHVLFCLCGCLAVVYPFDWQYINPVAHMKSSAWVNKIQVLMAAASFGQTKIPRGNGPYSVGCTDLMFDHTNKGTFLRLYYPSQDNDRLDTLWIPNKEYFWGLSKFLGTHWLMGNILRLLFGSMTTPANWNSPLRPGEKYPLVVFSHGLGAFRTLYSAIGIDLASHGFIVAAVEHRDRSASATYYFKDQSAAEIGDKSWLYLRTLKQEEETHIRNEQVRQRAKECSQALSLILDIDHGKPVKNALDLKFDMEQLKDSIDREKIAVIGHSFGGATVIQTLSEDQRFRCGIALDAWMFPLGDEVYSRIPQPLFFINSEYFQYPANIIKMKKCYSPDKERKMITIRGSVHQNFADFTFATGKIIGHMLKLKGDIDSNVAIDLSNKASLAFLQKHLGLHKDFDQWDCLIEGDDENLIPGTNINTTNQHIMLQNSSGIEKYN
UCH37 DUB inh = inhibitors of human UCH37 deubiquitinase, primary screen, biochemical, Ub-AMC cleavage, fluorescence; inhibition, % (no concentration beside the values); Ubiquitin carboxyl-terminal hydrolase isozyme L5 (Homo sapiens), Q9Y5K5; purified proteasome/UCH37; actives 0.33% (n = 330,000); AID 588478, 2011;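 active = mean inhibition over replicate wells above about 20%, limit read from the data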;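 note: 0% = compound-free wells with enzyme and 100% = wells lacking proteasome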
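Material: Human UCH37 enzyme supplied as purified proteasome complex | Schedule: 30 min compound-proteasome preincubation then 25 min substrate reaction, room temperature | Detection: AMC fluorescence from Ub-AMC cleavage, excitation 355 nm, emission 460 nm | Benchmarks: Wells without proteasome as full block, compound-free enzyme plus substrate as uninhibited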
NR3A LBD binder = binders of NR3A ligand-binding domain, primary screen, biophysical, differential scanning fluorimetry, uHTS; Glutamate receptor ionotropic, NMDA 3A (GRIN3A) ligand-binding domain; NR3A LBD differential scanning fluorimetry, Tm shift; 0% = protein alone, 100% = glycine-bound protein; Tm shift relative to glycine control, % at 25 µM; actives 2.5% (n = 340,000);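 active = melting temperature shift of at least 10% of the positive control shift, at one fixed dose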
PAFAH1B2 FP inh = PAFAH1B2 enzyme inhibitors, primary screen, biochemical, fluorescence polarization, human; Platelet-activating factor acetylhydrolase IB subunit alpha2 (Homo sapiens), P68402; recombinant PAFAH1B2, FP-rhodamine activity probe; inhibition, % at 3.39 µM; actives 1.2% (n = 340,000); AID 492953, 2010;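 active = inhibition above the mean of all tested compounds plus 3 SD, cut at about 24% in these data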;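 note: 0% = enzyme with DMSO and 100% = wells lacking PAFAH1B2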
PAFAH1B3 FP inh = PAFAH1B3 enzyme inhibitors, primary screen, biochemical, fluorescence polarization, human; recombinant PAFAH1B3, FP-rhodamine probe; inhibition, % at 3.39 µM; actives 0.28% (n = 340,000); AID 492972, 2010;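 active = inhibition above the screen-wide average of all tested compounds plus 3 SD, cut at about 25% in these data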;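 note: 0% = enzyme with DMSO only and 100% = wells lacking PAFAH1B3 protein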
Target sequence (Q15102 whole entry, looked up): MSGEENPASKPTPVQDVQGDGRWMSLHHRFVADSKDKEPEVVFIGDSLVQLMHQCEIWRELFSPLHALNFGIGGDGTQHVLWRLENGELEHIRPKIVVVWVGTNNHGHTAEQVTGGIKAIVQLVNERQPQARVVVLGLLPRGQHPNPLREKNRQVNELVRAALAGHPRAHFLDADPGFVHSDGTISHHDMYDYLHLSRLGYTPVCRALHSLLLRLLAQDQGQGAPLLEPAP
An asterisk follows results filed as active; x = no result shown.

SMILES | PAFAH2 FP inh | pPAFAH FP inh | UCH37 DUB inh | NR3A LBD binder | PAFAH1B2 FP inh | PAFAH1B3 FP inh
CCCCCc1ccc(-c2cn(Cc3cccc(OC)c3)nn2)cc1 | -8 | 6 | 4 | -12 | -7 | 3
CCn1cc(C(=O)NCCc2ccc(Cl)cc2)c(=O)c2cc(S(=O)(=O)N(C)C)ccc21 | 0 | x | 0 | 22* | 0 | 1
COc1ccc(OC)c(NC(=O)C(=O)NN=C(C)CC(=O)Nc2ccc(Cl)cn2)c1 | x | x | 2 | x | x | x
COC(=O)c1ccc(NC(=O)c2cccc(NC(=O)c3ccco3)c2)cc1 | -3 | 2 | 5 | -6 | 0 | 0
Cc1ccccc1Cn1nnc2c1C(=O)c1ccccc1C2=O | 2 | 2 | 5 | 0 | 0 | 22
O=c1[nH]c2cc(Cl)ccc2n1-c1ccccc1 | 7 | 28* | 2 | -1 | 1 | 4
O=C(/C=C/c1ccccc1)Nc1ccc(S(=O)(=O)N2CCOCC2)cc1 | -7 | -4 | 6 | 31* | 2 | 4
O=C(C(c1ccccc1)c1ccccc1)N1CCN(Cc2ccc(Br)cc2)CC1 | -4 | -1 | 4 | -13 | 24* | 4
Cc1ccc2nc(NC(=O)Cc3cccs3)sc2c1 | 1 | 0 | -2 | -6 | 5 | 1
CC(O)(CS(=O)(=O)Cc1cccc(C(F)(F)F)c1)C(=O)Nc1cccc(C(F)(F)F)c1 (stereo not given) | -7 | 2 | 3 | 0 | 38* | -3
CCCCCCSc1nnc2[nH]c(=O)cc(N)n12 | 2 | 1 | -1 | -1 | 26* | 4
O=C(O)CCn1cc(C2CC(c3ccccc3)=NN2c2ccccc2)c(-c2ccccc2)n1 (stereo not given) | 12 | 27* | x | 2 | 8 | -5
CC1(OC(=O)CCc2ccccc2)C(=O)C=C2C=C3CCCN3C=C2C1=O (stereo not given) | 11 | 16 | 8 | 1 | 10 | 13
Fc1ccc(C=NN2CCCCC2)c(F)c1 | x | x | -22 | x | x | x
COc1ccc(N2CCN(S(=O)(=O)CCNC(=O)C3CC3)CC2)cc1 | -3 | 0 | 5 | 13* | -5 | 7
N#CCSc1n[nH]c2nc3c(c(=O)n12)C1(CCCCC1)Cc1ccccc1-3 | 38* | 22 | -75 | -3 | 91* | 6
Oc1ccc(N2CCN(C(c3cccs3)c3nnnn3CCc3ccccc3)CC2)cc1 (stereo not given) | 0 | 30* | 2 | -4 | 19 | 3
CCS(=O)(=O)c1ccc(N=Nc2ccc(O)c3ncccc23)c(OC)c1 | 3 | x | 13 | 2 | 6 | 11
Cc1ccc(S(=O)(=O)N(C)C)cc1NC(=O)COC(=O)c1sc2cc(Cl)ccc2c1Cl | -19 | 32* | 5 | 0 | -5 | -12
O=C(Nc1ccc([N+](=O)[O-])cc1Cl)c1cc(Cl)ccc1O | 1 | 13 | 2 | 20* | 8 | 4
OC(=Cc1ccc2ccccc2n1)c1ccncc1 | x | x | 5 | x | x | x
COc1ccccc1C(=O)Nc1cccc(-c2cn3ccsc3n2)c1 | x | x | 1 | x | x | x
Cc1c(C(C)(C)C)sc(=NS(=O)(=O)c2ccccc2)n1C | x | x | 0 | x | x | x
Cc1ccc(C=NNC(=O)c2csc3c2CCCC3)cc1 | x | x | 1 | x | x | x
COc1ccc(CCCC(=O)NN=Cc2ccc(C)cc2)cc1 | x | x | 3 | x | x | x
SMILES | PAFAH2 FP inh | pPAFAH FP inh | UCH37 DUB inh | NR3A LBD binder | PAFAH1B2 FP inh | PAFAH1B3 FP inh
O=C1/C(=C\c2cccc(O)c2)SC(=S)N1Cc1ccccc1 | -4 | -2 | 4 | 5 | -3 | -5
COc1cccc(C(=O)NN=Cc2ccc(OC)c(COc3ccccc3C(N)=O)c2)c1 | x | x | 1 | x | x | x
O=c1c(=Cc2ccc(O)cc2)sc2nc3cc(Br)cnc3n12 | x | x | -1 | x | x | x
O=C(NNC(=O)c1cc(-c2ccccc2)nc2ccccc12)Nc1cccc(Cl)c1 | -32 | -32 | 2 | 26* | -11 | -16
O=C(CSCc1ccc(Cl)cc1Cl)Nc1ccc(O)cc1C(=O)O | -2 | 0 | 0 | -4 | 28* | -1
CCCN=CC1=C(O)CC(c2ccccc2)CC1=O (stereo not given) | -6 | 9 | 1 | 391* | 5 | 6
Cc1ccc(NC(=O)C(C#N)=NNc2ccc(C(=O)O)cc2)c(C)c1 | x | x | 14 | x | x | x
O=C(CSc1ncn[nH]1)NN=Cc1ccc(C(F)(F)F)cc1 | x | x | 0 | x | x | x
COc1cc([N+](=O)[O-])ccc1NC(=O)COC(=O)c1n[nH]c2ccccc12 | 7 | -1 | 5 | 8 | -1 | 3
COc1cccc(C(=O)COc2ccc3ccc(=O)oc3c2)c1 | -2 | 1 | -19 | 16* | 2 | -3
CCc1nnc(NN=Cc2cc(Br)c(O)cc2O)n1N | x | x | 16 | x | x | x
CCCCC(=O)OCC(=O)N1N=C(c2c[nH]c3ccccc23)C(O)C1c1ccc(OC)cc1 (stereo not given) | -1 | 12 | -10 | 30* | 7 | 11
CC(=NNC(=O)c1sccc1C)c1ccncc1 | x | x | 1 | x | x | x
COc1cccc(C=NNC(=O)CON=C(C)c2cccs2)c1OC | x | x | -2 | x | x | x
O=C(Nc1ccccc1)Nc1ccc(S(=O)(=O)N2CCCCC2)cc1 | -25 | -17 | 5 | 22* | -11 | -12
O=C(Nc1cccc(F)c1)Nc1cccc(Cl)c1 | -11 | -4 | 3 | 42* | -10 | -2
Cc1cccc(C)c1NC(=O)CN(C)C(=O)c1cccc(NS(=O)(=O)c2ccccc2)c1 | 6 | 30* | 0 | 1 | 2 | -1
O=C(Nc1ccc(Nc2ccccc2)cc1)c1ccc(F)cc1 | -3 | 5 | x | 15* | 6 | 10
c1cncc(Nc2nc(-c3cccnc3)cs2)c1 | -4 | 7 | 4 | 0 | 3 | 2
NC(=NOC(=O)Cc1ccc(-c2ccccc2)cc1)c1cccc([N+](=O)[O-])c1 | x | x | 2 | x | x | x
Clc1ccc(C=Nc2c(-c3ccc(Cl)cc3)nc3n2CCS3)cc1 | x | x | 7 | x | x | x
O=C(O)COc1ccccc1/C=N/NC(=O)CN1CCN(S(=O)(=O)c2ccc(Br)cc2)CC1 | 2 | 4 | x | 1 | 27* | 3
COc1cc(OC)cc(C(=O)N[C@H](C(=O)OCC(N)=O)C(C)C)c1 | -2 | 5 | 1 | 11* | 2 | 3

High-throughput results (PubChem)
